ChEMBL document CHEMBL1127799, “Derivatives of a novel cyclopeptolide. 1. Synthesis, antifungal activity, and structure-activity relationships” (1994)
Converted amounts (≈) assume the structure as drawn.

Assays:
Assay type in all cases: functional
Candida albicans [1] = test: Tested for minimum subinhibitory concentration against Candida albicans 4 (Candida albicans) at pH 4.5.
Summary of the method: (§1)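 Malt extract broth microdilution at initial pH 4.5, 1×10^3 CFU/0.2 mL well, final compound 0.05–100 μg/mL diluted from DMSO/Tween 80 stocks. Incubation was 48 h at 30 °C with macroscopic reading. MSIC was the lowest concentration causing visible growth inhibition in at least two of three triplicates.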

Candida albicans [2] = test: Tested for minimum subinhibitory concentration against Candida albicans 88 (Candida albicans) at pH 6.5.
Summary of the method: (§2)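 Malt extract broth microdilution, initial pH 6.5, inoculum 1×10^3 CFU per 0.2 mL well. Compound diluted from 0.08% stock (5% DMSO/0.2% Tween 80) to final 0.05–100 μg/mL. Macroscopic reading after 48 h, 30 °C. MSIC = lowest concentration giving visible growth inhibition in at least two of three triplicates. Vehicle-only negative controls.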

Candida albicans [3] = test: Tested for minimum subinhibitory concentration against Candida albicans 9 (Candida albicans) at pH 4.5.; summary of the method: as §1
Candida albicans [4] = test: Tested for minimum subinhibitory concentration against Candida albicans 90 (Candida albicans) at pH 6.5.; summary of the method: as §2
Candida albicans [5] = test: Tested for minimum subinhibitory concentration against Candida albicans 26 (Candida albicans) at pH 4.5.; summary of the method: as §1
Candida albicans [6] = test: Tested for minimum subinhibitory concentration against Candida albicans 3 (Candida albicans) at pH 4.5.; summary of the method: as §1
Candida albicans [7] = test: Tested for minimum inhibitory concentration against Candida albicans 124 (Candida albicans) at pH 4.5.
Summary of the method: (§3)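 Broth microdilution in malt extract broth, initial pH 4.5 or 6.5, with 1×10^3 CFU per 0.2 mL well of thawed stored cultures. Compound stocks were made in 5% DMSO/0.2% Tween 80 and diluted to final 0.05–100 μg/mL. Plates were incubated 48 h at 30 °C and read macroscopically. MIC was the lowest concentration with no detectable growth. Vehicle-only wells served as controls.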

Candida albicans [8] = test: Tested for minimum inhibitory concentration against Candida albicans 124 (Candida albicans) at pH 6.5.
Summary of the method: (§4)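 Broth microdilution in malt extract broth, initial pH 6.5, 1×10^3 CFU per 0.2 mL well, from liquid-nitrogen-stored Sabouraud cultures. Compound from 0.08% stock in 5% DMSO/0.2% Tween 80, final 0.05–100 μg/mL. Visual reading after 48 h at 30 °C. MIC = lowest concentration with no detectable growth. Vehicle-only negative controls.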

Candida albicans [9] = test: Tested for minimum inhibitory concentration against Candida albicans 4 (Candida albicans) at pH 4.5.; summary of the method: as §3
Candida albicans [10] = test: Tested for minimum inhibitory concentration against Candida albicans 9 (Candida albicans) at pH 6.5.; summary of the method: as §4
Candida albicans [11] = test: Tested for minimum inhibitory concentration against Candida albicans 90 (Candida albicans) at pH 6.5.; summary of the method: as §4
[12] = tested on: Meyerozyma guilliermondii; test: Tested for minimum inhibitory concentration against Candida guilliermondii 80 (C.g) at pH of 6.5.; summary of the method: as §3
[13] = tested on: Meyerozyma guilliermondii; test: Tested for minimum subinhibitory concentration against Candida guilliermondii 80 (C.g) at pH 6.5.; summary of the method: as §2
Candida albicans [14] = test: Tested for minimum subinhibitory concentration against Candida albicans 124 (Candida albicans) at pH 4.5.; summary of the method: as §1
Pichia kudriavzevii [15] = test: Tested for minimum inhibitory concentration against Candida krusei 132 (C.k) at pH of 4.5.; summary of the method: as §3
Pichia kudriavzevii [16] = test: Tested for minimum inhibitory concentration against Candida krusei 132 (C.k) at pH of 6.5.; summary of the method: as §3
Pichia kudriavzevii [17] = test: Tested for minimum subinhibitory concentration against Candida krusei 132 (C.k) at pH 6.5.; summary of the method: as §2
Candida tropicalis [18] = test: Tested for minimum inhibitory concentration against Candida tropicalis 43 (C.t) at pH of 4.5.; summary of the method: as §3
Candida tropicalis [19] = test: Tested for minimum subinhibitory concentration against Candida tropicalis 43 (C.t) at pH 4.5.; summary of the method: as §1
Candida tropicalis [20] = test: Tested for minimum subinhibitory concentration against Candida tropicalis 43 (C.t) at pH 6.5.; summary of the method: as §2
Mus musculus [21] = species: Mus musculus; test: Tested for efficacy of compound in experimental vaginal candidosis (mouse) after oral treatment at dosage of 4 x150 mg kg e-1
Summary of the method: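 Vaginal candidiasis in hormonally conditioned female NMRI mice (18–20 g), 10 per group, inoculated intravaginally with 50 μL Sabouraud's glucose broth containing 3.5×10^4 CFU C. albicans no. 124. Dosed four times per gavage, 2 h before and 2, 18 and 24 h after infection. Vaginal swabs plated on Sabouraud's glucose agar with streptomycin (0.1 mg/mL), 48 h at 37 °C. Cure = failed reisolation.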

Mus musculus [22] = test: Tested for efficacy of compound in experimental systemic candidosis (mouse) after intraperitoneal treatment at dosage of 8 *50 mg kg e-1
Summary of the method: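 Mice (female NMRI, 18–20 g; 10 per group) infected by tail-vein injection of 10⁶ CFU C. albicans no. 124. Compound was given intraperitoneally twice daily on 4 consecutive days, starting 2 h before inoculation. Efficacy was scored as survival rate up to day 9 after infection.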

Rattus norvegicus [23] = test: Tested for efficacy of compound in experimental vaginal candidosis (rat) after intraperitoneal treatment at dosage of 2x 50 mg kg e-1
Summary of the method: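 Female Wistar rats (~150 g; 10 per group) were hormonally conditioned and infected intravaginally with 3.5×10^4 CFU C. albicans no. 124 in 50 μL broth. Intraperitoneal dosing was given twice, 2 h before and 18 h after infection. Swabs taken one day after the last dose were plated on streptomycin Sabouraud agar (48 h, 37 °C). Cure meant failed reisolation.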

Rattus norvegicus [24] = species: Rattus norvegicus; test: Tested for efficacy of compound in experimental vaginal candidosis (rat) after oral treatment at dosage of 2x 150 mg kg e-1
Summary of the method: (§5)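 Hormonally conditioned female Wistar rats (~150 g), 10 per group, given intravaginal C. albicans no. 124, 3.5×10^4 CFU in 50 μL Sabouraud's glucose broth. Oral dosing twice, 2 h before and 18 h after infection. Vaginal swabs plated on Sabouraud's glucose agar with streptomycin (0.1 mg/mL), 48 h at 37 °C. Cured when C. albicans not reisolated.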

Rattus norvegicus [25] = species: Rattus norvegicus; test: Tested for efficacy of compound in experimental vaginal candidosis (rat) after oral treatment at dosage of 2x 300 mg kg e-1; summary of the method: as §5
Rattus norvegicus [26] = species: Rattus norvegicus; test: Tested for efficacy of compound in experimental vaginal candidosis (rat) after tropical treatment at dosage of 9x 0.1% drug concentration
Summary of the method: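 Female Wistar rats (~150 g, hormonally conditioned, 10 per group) infected intravaginally with 3.5×10^4 CFU C. albicans no. 124 in 50 μL broth. Intravaginal gel, 0.2 mL, from 2 h post-inoculation, twice daily for 4 days (nine applications). Swabs plated one day after last treatment on Sabouraud's glucose agar with streptomycin, 48 h at 37 °C. Cure = no reisolation.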

Rattus norvegicus [27] = species: Rattus norvegicus; test: Tested for efficacy of compound in experimental vaginal candidosis (rat) after tropical treatment at dosage of 9x 1% drug concentration
Summary of the method: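 Hormonally conditioned female Wistar rats (~150 g; 10 per group) were infected intravaginally with 3.5×10^4 CFU C. albicans no. 124. Intravaginal gel (0.2 mL) started 2 h post-inoculation and was applied twice daily for 4 days, giving nine applications. Vaginal swabs taken one day after the last treatment were cultured on streptomycin Sabouraud agar at 37 °C for 48 h. Cure meant no reisolation.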

Candida tropicalis [28] = test: Tested for minimum inhibitory concentration against Candida tropicalis (C.t) at pH 4.5.; summary of the method: as §3
Candida albicans [29] = test: Tested for minimum inhibitory concentration against Candida albicans 4 (Candida albicans) at pH 6.5.; summary of the method: as §4

**Q.** With CC[C@@H](C)[C@H]1C(=O)NCC(=O)N(C)[C@@H](C(C)C)C(=O)N[C@@H](Cc2ccc(OC)cc2)C(=O)O[C@H](C)C(=O)N2CCCC[C@H]2C(=O)N(C)[C@@H](C(C)C)C(=O)N[C@@H](C(C)C)C(=O)N(C)[C@@H](CC(=O)O)C(=O)N(C)[C@@H]([C@@H](C)CC)C(=O)N1C as the molecule, how does the MSIC (Candida albicans [1]) read?
**A.** The MSIC was 0.78 µg/mL.

**Q.** And the MSIC (Candida albicans [2])?
**A.** Its MSIC is 3.12 µg/mL.

**Q.** And the MSIC (Candida albicans [3])?
**A.** The MSIC was 0.78 µg/mL.

**Q.** What about the MSIC (Candida albicans [4]) of the same molecule?
**A.** The MSIC was 3.12 µg/mL.

**Q.** And the MSIC (Candida albicans [5])?
**A.** Its MSIC is 0.78 µg/mL.

**Q.** And the MSIC (Candida albicans [6])?
**A.** The MSIC was 0.78 µg/mL.

**Q.** And the MIC (Candida albicans [7])?
**A.** Its MIC is 1.56 µg/mL (≈ 1.38 µM).

**Q.** And the MIC (Candida albicans [8])?
**A.** The MIC was 50 µg/mL (≈ 44.4 µM).

**Q.** What about the MIC (Candida albicans [9]) of the same molecule?
**A.** Its MIC is 6.25 µg/mL (≈ 5.55 µM).

**Q.** What about the MIC (Candida albicans [10]) of the same molecule?
**A.** Its MIC is > 100 µg/mL.

**Q.** And the MIC (Candida albicans [11])?
**A.** Its MIC is 100 µg/mL (≈ 88.8 µM).

**Q.** What about the MIC [12] of the same molecule?
**A.** The MIC was > 100 µg/mL.

**Q.** What about the MSIC [13] of the same molecule?
**A.** Its MSIC is 12.5 µg/mL.

**Q.** What about the MSIC (Candida albicans [14]) of the same molecule?
**A.** The MSIC was 0.4 µg/mL.

**Q.** And the MIC (Pichia kudriavzevii [15])?
**A.** The MIC was > 100 µg/mL.

**Q.** And the MIC (Pichia kudriavzevii [16])?
**A.** The MIC was > 100 µg/mL.

**Q.** And the MSIC (Pichia kudriavzevii [17])?
**A.** The MSIC was 3.12 µg/mL.

**Q.** What about the MIC (Candida tropicalis [18]) of the same molecule?
**A.** Its MIC is 1.56 µg/mL (≈ 1.38 µM).

**Q.** What about the MSIC (Candida tropicalis [19]) of the same molecule?
**A.** Its MSIC is 0.8 µg/mL.

**Q.** And the MSIC (Candida tropicalis [20])?
**A.** The MSIC was 6.25 µg/mL.

**Q.** What about the Efficacy (Mus musculus [21]) of the same molecule?
**A.** Its Efficacy is 31%.

**Q.** And the Efficacy (Mus musculus [22])?
**A.** Its Efficacy is 20%.

**Q.** And the Efficacy (Rattus norvegicus [23])?
**A.** The Efficacy was 0%.

**Q.** And the Efficacy (Rattus norvegicus [24])?
**A.** Its Efficacy is 0%.

**Q.** And the Efficacy (Rattus norvegicus [25])?
**A.** Its Efficacy is 56%.

**Q.** And the Efficacy (Rattus norvegicus [26])?
**A.** The Efficacy was 78%.

**Q.** What about the Efficacy (Rattus norvegicus [27]) of the same molecule?
**A.** The Efficacy was 100%.

**Q.** And the MIC (Candida tropicalis [28])?
**A.** Its MIC is 1.56 µg/mL (≈ 1.38 µM).

**Q.** What about the MIC (Candida albicans [29]) of the same molecule?
**A.** The MIC was 100 µg/mL (≈ 88.8 µM).
